Columns and labels:
[1] = biological target: T1, Beta-3 adrenergic receptor (Homo sapiens, UniProt P13945); assay: Displacement of [125I]iodocyanopindolol from cloned human adrenergic beta-3 receptor expressed in CHO cells; type: cell-based
Target sequence in this assay (P13945 whole entry): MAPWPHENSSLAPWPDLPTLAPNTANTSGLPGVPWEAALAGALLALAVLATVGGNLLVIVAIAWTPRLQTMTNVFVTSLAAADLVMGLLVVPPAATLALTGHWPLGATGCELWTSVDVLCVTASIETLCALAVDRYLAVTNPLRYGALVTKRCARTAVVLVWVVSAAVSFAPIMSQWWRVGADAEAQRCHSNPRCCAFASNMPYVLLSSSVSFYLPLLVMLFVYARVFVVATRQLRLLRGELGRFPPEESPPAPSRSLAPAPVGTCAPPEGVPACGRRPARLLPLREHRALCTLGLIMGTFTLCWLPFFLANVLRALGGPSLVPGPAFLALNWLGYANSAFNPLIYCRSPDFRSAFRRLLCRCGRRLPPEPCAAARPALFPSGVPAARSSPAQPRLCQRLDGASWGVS

[2] = biological target: Beta-2 adrenergic receptor (Homo sapiens, UniProt P07550); assay: Displacement of [125I]iodocyanopindolol from human cloned adrenergic beta-2 receptor expressed in CHO cells; type: cell-based
[3] = biological target: T1, Beta-3 adrenergic receptor; assay: Intrinsic activity at human cloned adrenergic beta3 receptor expressed in CHO cells assessed as cAMP accumulation relative to isoproterenol; type: functional, cell-based
Target sequence in this assay (P13945 whole entry, looked up): as the sequence (P13945 whole entry) above

[4] = biological target: Beta-1 adrenergic receptor (Cavia porcellus) (UniProt B0FL73); assay: Intrinsic activity at adrenergic beta-1 receptor in spontaneously beating guinea pig atria assessed as acceleration in contraction relative to isoproterenol
Sequence of Beta-1 adrenergic receptor (Cavia porcellus) (B0FL73 1-467): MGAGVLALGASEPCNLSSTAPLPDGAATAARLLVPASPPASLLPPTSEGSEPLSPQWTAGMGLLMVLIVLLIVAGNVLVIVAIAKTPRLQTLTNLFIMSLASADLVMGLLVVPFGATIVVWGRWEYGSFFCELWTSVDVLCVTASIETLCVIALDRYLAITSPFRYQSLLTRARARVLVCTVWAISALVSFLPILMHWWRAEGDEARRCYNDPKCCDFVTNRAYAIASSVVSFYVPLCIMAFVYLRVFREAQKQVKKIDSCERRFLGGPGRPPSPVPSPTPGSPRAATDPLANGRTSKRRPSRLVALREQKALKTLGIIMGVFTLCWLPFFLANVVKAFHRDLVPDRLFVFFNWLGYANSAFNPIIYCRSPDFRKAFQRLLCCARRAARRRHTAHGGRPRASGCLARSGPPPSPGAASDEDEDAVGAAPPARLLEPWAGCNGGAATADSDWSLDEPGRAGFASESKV

[5] = biological target: Beta-1 adrenergic receptor (Homo sapiens, UniProt P08588); assay: Displacement of [125I]iodocyanopindolol from human cloned adrenergic beta-1 receptor expressed in CHO cells; type: cell-based
Sequence of Beta-1 adrenergic receptor (P08588 whole entry): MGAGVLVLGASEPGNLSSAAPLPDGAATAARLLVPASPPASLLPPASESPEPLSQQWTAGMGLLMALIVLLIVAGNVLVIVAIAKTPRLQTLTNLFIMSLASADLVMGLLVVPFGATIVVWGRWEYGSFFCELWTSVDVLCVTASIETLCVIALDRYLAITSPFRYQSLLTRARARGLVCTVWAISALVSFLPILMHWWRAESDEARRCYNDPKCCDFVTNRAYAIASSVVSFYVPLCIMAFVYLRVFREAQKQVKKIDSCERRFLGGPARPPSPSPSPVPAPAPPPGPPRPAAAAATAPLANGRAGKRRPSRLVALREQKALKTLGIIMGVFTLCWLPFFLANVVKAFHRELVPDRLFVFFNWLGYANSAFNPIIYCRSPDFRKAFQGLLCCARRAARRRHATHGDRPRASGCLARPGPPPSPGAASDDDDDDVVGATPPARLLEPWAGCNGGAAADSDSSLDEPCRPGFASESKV

[6] = species on record: Homo sapiens; assay: Selectivity ratio of Ki for adrenergic beta2 receptor Ki for adrenergic beta-3 receptor
[7] = species on record: Homo sapiens; assay: Selectivity ratio of Ki for human adrenergic beta-1 receptor to Ki for human adrenergic beta-3 receptor
[8] = test system: African green monkey; assay: Effect on African green monkey assessed as change in free fatty acid level at 0.1 mg/kg, iv; type: functional, Chlorocebus sabaeus
Summary of the method: (§1)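 Single iv dose given to ketamine-sedated African green monkeys, either 0.1 or 0.5 mg/kg as the line states. Three read-outs were recorded after dosing: change in serum free fatty acids (β3 lipolysis), change in serum K+ (a decrease is β2-mediated) and change in heart rate (β1/β2 tachycardia). Changes were tested for significance at P < 0.05.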

[9] = test system: African green monkey; assay: Effect on tachycardia in African green monkey assessed as change in heart rate at 0.1 mg/kg, iv; type: functional, Chlorocebus sabaeus; summary of the method: as §1
[10] = test system: African green monkey; assay: Effect on potassium levels in African green monkey serum at 0.1 mg/kg, iv; type: functional, Chlorocebus sabaeus; design: unit not given beside the values; summary of the method: as §1
[11] = test system: African green monkey; assay: Effect on lipolysis in iv dosed African green monkey; type: functional; conditions: Chlorocebus sabaeus
Summary of the method: (§2)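 Compounds were given iv to ketamine-sedated African green monkeys across a range of doses. Lipolysis ED50 (mg/kg) came from the rise in serum free fatty acids. Onset doses were the lowest doses giving a statistically significant rise in heart rate (β1) or fall in serum K+ (β2). Each margin is the onset dose divided by the lipolysis ED50.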

[12] = test system: African green monkey; assay: Ratio of effect on tachycardia to ED50 for lipolysis in African green monkey; type: functional, Chlorocebus sabaeus; summary of the method: as §2
[13] = test system: African green monkey; assay: Ratio of serum potassium concentration to ED50 for lipolysis in African green monkey; type: functional, Chlorocebus sabaeus; summary of the method: as §2

Sequence of Beta-2 adrenergic receptor (P07550 whole entry): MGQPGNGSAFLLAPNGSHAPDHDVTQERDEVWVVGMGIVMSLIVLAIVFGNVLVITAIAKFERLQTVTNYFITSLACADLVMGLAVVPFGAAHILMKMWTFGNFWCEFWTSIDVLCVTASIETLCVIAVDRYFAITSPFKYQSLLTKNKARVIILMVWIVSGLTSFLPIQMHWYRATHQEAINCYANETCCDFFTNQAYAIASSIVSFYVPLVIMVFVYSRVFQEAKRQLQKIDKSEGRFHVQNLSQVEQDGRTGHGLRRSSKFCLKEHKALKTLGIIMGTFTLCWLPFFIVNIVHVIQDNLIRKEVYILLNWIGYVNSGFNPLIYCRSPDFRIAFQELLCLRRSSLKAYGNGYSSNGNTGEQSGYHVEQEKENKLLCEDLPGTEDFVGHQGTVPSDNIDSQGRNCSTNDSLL

Row | SMILES | Ki [1] | Ki [2] | Intrinsic activity [3] | Ki [5] | Ratio Ki [6] | Ratio Ki [7] | further results
1 | COc1ccc([C@@H](Cc2ccccc2)NC[C@H](O)Cc2ccc(O)c(NS(C)(=O)=O)c2)cc1 | 460 nM | 3100 nM | 30% | > 10000 nM | – | – | Intrinsic activity [4]: 0%
2 | COc1ccc([C@@H](Cc2ccccc2)NC[C@@H](O)Cc2ccc(O)c(NS(C)(=O)=O)c2)cc1 | 53 nM | 510 nM | 65% | 6000 nM | – | – | –
3 | COc1ccc([C@@H](Cc2ccccc2)NC[C@H](O)CCc2ccc(O)c(NS(C)(=O)=O)c2)cc1OC | 160 nM | – | 60% | – | 27 | 112 | –
4 | CS(=O)(=O)Nc1cc(C[C@@H](O)CN[C@@H](CCc2ccccc2)c2ccc(OC(F)F)c(OC(F)F)c2)ccc1O | 59 nM | 71 nM | 86% | 490 nM | 1 | 8 | –
5 | COc1ccc([C@@H](Cc2ccccc2)NC[C@H](O)COc2ccc(O)c(NS(C)(=O)=O)c2)cc1OC | 3 nM | – | 67% | – | 15 | 120 | –
6 | CS(=O)(=O)Nc1cc(OC[C@@H](O)CN[C@H](Cc2ccccc2)c2ccc(OC(F)F)cc2)ccc1O | 5 nM | – | 48% | – | 7 | 66 | –
7 | COc1ccc([C@H](CCc2ccc(Cl)cc2)NC[C@H](O)Cc2ccc(O)c(NS(C)(=O)=O)c2)cc1OC | 12 nM | 120 nM | 89% | 1050 nM | 10 | 88 | Activity [8]: 0.87; Activity [9]: 32; Activity [10]: -0.32
8 | COc1ccc([C@H](CCc2ccccc2)NC[C@H](O)Cc2ccc(O)c(NS(C)(=O)=O)c2)cc1OC | 9 nM | 390 nM | 84% | 1000 nM | 43 | 111 | Activity [8]: 0.95; Activity [9]: 29; Activity [10]: -0.25
9 | COc1ccc([C@H](NC[C@H](O)c2ccc(O)c(NS(C)(=O)=O)c2)C(=O)Nc2ccccc2)cc1 (stereo in doubt; 1a) | – | – | 119% | – | – | – | –
10 | COc1ccc([C@@H](Cc2ccccc2Cl)NC[C@@H](O)Cc2ccc(O)c(NS(C)(=O)=O)c2)cc1OC | 7 nM | – | 65% | – | 13 | 58 | –
11 | COc1ccc(CC(Cc2ccc(OC)c(OC)c2)NC[C@@H](O)Cc2ccc(O)c(NS(C)(=O)=O)c2)cc1OC | 170 nM | – | 75% | – | 0.2 | 3 | –
12 | COc1ccc(C(C)(C)NC[C@H](O)c2ccc(O)c(NS(C)(=O)=O)c2)cc1 | 7 nM | – | 86% | – | – | – | –
13 | CS(=O)(=O)Nc1cc([C@@H](O)CNC(c2ccc(OC(F)F)cc2)c2ccc(OC(F)F)cc2)ccc1O | – | – | – | – | – | – | ED50 [11]: 0.08 mg/kg; Ratio [12]: 6; Ratio [13]: >60
14 | COc1ccc([C@H](CCc2ccccc2Cl)NC[C@H](O)Cc2ccc(O)c(NS(C)(=O)=O)c2)cc1OC | 7 nM | 57 nM | 73% | 270 nM | 8 | 39 | –
15 | COc1ccc(C(C)(C)NC[C@H](O)c2ccc(O)c(NS(C)(=O)=O)c2F)cc1 | 200 nM | – | 88% | – | – | – | –
16 | COc1ccc([C@H](CCc2ccccc2)NC[C@H](O)Cc2ccc(O)c(NS(C)(=O)=O)c2)cc1 | 31 nM | 280 nM | 93% | 730 nM | 9 | 24 | –
17 | CCOP(=O)(OCC)c1ccc(NC(=O)[C@@](C)(NC[C@H](O)c2ccc(O)c(NS(C)(=O)=O)c2)c2ccc(OC)cc2)cc1 | – | – | – | – | – | – | ED50 [11]: 0.1 mg/kg; Ratio [12]: >25; Ratio [13]: >25
18 | CS(=O)(=O)Nc1c(O)ccc([C@@H](O)CN[C@H](Cc2ccccc2)c2ccc(OC(F)F)cc2)c1F | 270 nM | – | 77% | – | – | – | –
19 | CS(=O)(=O)Nc1cc([C@@H](O)CN[C@H](Cc2ccccc2)c2ccc(OC(F)F)cc2)ccc1O | – | – | 107% | – | – | – | ED50 [11]: 0.03 mg/kg; Ratio [12]: 3; Activity [8]: 1.05; Activity [9]: 26; Ratio [13]: >25; Activity [10]: 0.08
20 | COc1ccc([C@@H](Cc2ccccc2)NC[C@@H](O)Cc2ccc(O)c(NS(C)(=O)=O)c2)cc1O | 8 nM | 1070 nM | 70% | 3200 nM | – | – | –
21 | CS(=O)(=O)Nc1cc(C[C@H](O)CNC(c2ccc(OC(F)F)cc2)c2ccc(OC(F)F)cc2)ccc1O | 340 nM | – | 60% | – | 0.6 | 3 | –

Row | SMILES | Ki [1] | Ki [2] | Intrinsic activity [3] | Ki [5] | Ratio Ki [6] | Ratio Ki [7] | further results
22 | CS(=O)(=O)Nc1c(O)ccc([C@@H](O)CN)c1F | 120000 nM | – | 0% | – | – | – | –
23 | COc1ccc(CNCC(O)Cc2ccc(O)c(NS(C)(=O)=O)c2)cc1 (stereo not drawn) | 1100 nM | – | 50% | – | 0.3 | 2 | –
24 | CS(=O)(=O)Nc1cc(C[C@H](O)CN[C@H](Cc2ccccc2)c2ccc(Cl)c(Cl)c2)ccc1O | 133 nM | 38 nM | 70% | 1500 nM | – | – | –
25 | COc1cccc([C@H](CCc2ccccc2)NC[C@H](O)Cc2ccc(O)c(NS(C)(=O)=O)c2)c1 | 390 nM | 200 nM | 44% | 570 nM | 0.5 | 1 | –
26 | COc1ccc([C@@H](Cc2cccc(Cl)c2)NC[C@@H](O)Cc2ccc(O)c(NS(C)(=O)=O)c2)cc1OC | 6 nM | – | 68% | – | 13 | 52 | Activity [8]: 0.92; Activity [9]: 6; Activity [10]: -0.55
27 | COc1ccc([C@H](NC[C@H](O)c2ccc(O)c(NS(C)(=O)=O)c2F)C(=O)Nc2ccccc2)cc1 | – | – | 58% | – | – | – | –
28 | COc1ccc(CCNCC(O)Cc2ccc(O)c(NS(C)(=O)=O)c2)cc1OC (stereo not drawn) | 7300 nM | – | 35% | – | 0.1 | 0.6 | –
29 | COc1ccc([C@H](Cc2ccccc2)NC[C@H](O)Cc2ccc(O)c(NS(C)(=O)=O)c2)cc1OC | 150 nM | 820 nM | 70% | 47000 nM | – | – | Intrinsic activity [4]: 48%
30 | COc1ccc([C@H](CCc2cccc(Cl)c2)NC[C@H](O)Cc2ccc(O)c(NS(C)(=O)=O)c2)cc1OC | 29 nM | 26 nM | 57% | 420 nM | 1 | 14 | –
31 | COc1ccc([C@@H](Cc2ccc(Cl)cc2)NC[C@@H](O)Cc2ccc(O)c(NS(C)(=O)=O)c2)cc1OC | 24 nM | – | 68% | – | 6 | 24 | –
32 | CS(=O)(=O)Nc1cc(C[C@H](O)CN[C@H](Cc2ccccc2)c2ccc(OC(F)F)c(OC(F)F)c2)ccc1O | 19 nM | 102 nM | 60% | 690 nM | – | – | Intrinsic activity [4]: 0%
33 | CS(=O)(=O)Nc1cc([C@@H](O)CN)ccc1O | 17000 nM | – | 93% | – | – | – | –
34 | CS(=O)(=O)Nc1cc(OC[C@@H](O)CN)ccc1O | 15000 nM | – | 47% | – | 0.04 | 0.08 | –
35 | COc1cccc([C@@H](Cc2ccccc2)NC[C@H](O)Cc2ccc(O)c(NS(C)(=O)=O)c2)c1 | 1100 nM | 2700 nM | 27% | > 10000 nM | – | – | Intrinsic activity [4]: 0%
36 | COc1ccc(CNC[C@H](O)CCc2ccc(O)c(NS(C)(=O)=O)c2)cc1 | 3700 nM | – | 42% | – | 1 | 1 | –
37 | COc1ccc(CNC[C@H](O)COc2ccc(O)c(NS(C)(=O)=O)c2)cc1 | 360 nM | – | 46% | – | 0.4 | 3 | –
38 | COc1cccc([C@@H](Cc2ccccc2)NC[C@@H](O)Cc2ccc(O)c(NS(C)(=O)=O)c2)c1 | 110 nM | 350 nM | 44% | 3600 nM | – | – | –
39 | COc1ccc([C@H](Cc2ccccc2)NC[C@@H](O)Cc2ccc(O)c(NS(C)(=O)=O)c2)cc1OC | 9 nM | 24 nM | 62% | 560 nM | – | – | Intrinsic activity [4]: 75%
40 | COc1ccc([C@@H](Cc2ccccc2)NC[C@H](O)Cc2ccc(O)c(NS(C)(=O)=O)c2)cc1OC | 25 nM | 1500 nM | 43% | > 10000 nM | – | – | Intrinsic activity [4]: 0%
41 | CS(=O)(=O)Nc1cc(CC[C@@H](O)CN[C@H](Cc2ccccc2)c2ccc(OC(F)F)cc2)ccc1O | 880 nM | – | 40% | – | 7 | 38 | –
